Reference: ChEMBL document CHEMBL1147752, “Pyrazoloheteroaryls: novel p38alpha MAP kinase inhibiting scaffolds with oral activity” (Bioorg Med Chem Lett, 2006)

Experiments:
[1] = Oral bioavailability in rat; format: ADME, organism-based; conditions: in vivo
[2] = biological target: T1, Fibroblast growth factor receptor (Homo sapiens, UniProt P22607+P11362+P22455+P21802); assay: Inhibitory activity against FGFR; format: protein assay
Rattus norvegicus [3] = assay: Inhibition of adjuvant-induced arthritis in rat at 25 mg/kg, po; format: functional; conditions: Wistar
How it was run: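 Female Wistar rats immunized with Mycobacterium tuberculosis on day 0. Compound dosed orally at 25 mg/kg twice daily from day 14 to day 20. Joint swelling measured on day 20; paw swelling inhibition expressed as %.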

Mus musculus = assay: Inhibition of LPS-induced TNFalpha release in mouse at 20 mg/kg, po; format: functional; conditions: OF1
How it was run: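 Female OF1 mice, eight weeks old, given compound orally by gavage as a DMSO/cornoil solution at 20 mg/kg. One hour after dosing, LPS (20 mg/kg) injected iv to stimulate TNF-α release into plasma. Blood collected one hour later; plasma TNF-α measured by mouse-specific ELISA; reported as % inhibition.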

[4] = biological target: RAF proto-oncogene serine/threonine-protein kinase (Homo sapiens) (UniProt P04049); assay: Inhibition of c-Raf at 10 uM
[5] = biological target: Mitogen-activated protein kinase 14 (Mus musculus, UniProt P47811); assay: Inhibitory activity against murine p38-alpha MAPK
Chain of Mitogen-activated protein kinase 14 (P47811 whole entry): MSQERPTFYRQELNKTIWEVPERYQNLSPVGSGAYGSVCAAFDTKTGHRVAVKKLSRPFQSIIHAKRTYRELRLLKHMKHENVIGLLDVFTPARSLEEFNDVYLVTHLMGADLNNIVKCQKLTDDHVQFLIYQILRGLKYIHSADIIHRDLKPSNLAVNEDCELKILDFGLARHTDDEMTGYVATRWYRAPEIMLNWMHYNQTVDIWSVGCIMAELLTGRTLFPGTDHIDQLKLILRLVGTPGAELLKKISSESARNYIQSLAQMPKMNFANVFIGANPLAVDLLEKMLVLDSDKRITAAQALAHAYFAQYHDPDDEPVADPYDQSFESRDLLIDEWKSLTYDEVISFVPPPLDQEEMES
How it was run: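 Kinase assay with phosphorylated His-tagged p38α MAP kinase of murine origin (10 ng/well). Substrate was immobilised GST-ATF-2, with 120 µM cold ATP present. Result expressed as IC50 (nM).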

Rattus norvegicus [6] = assay: Inhibition of collagen-induced arthritis in rat at 10 mg/kg, po; format: functional
How it was run: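 Collagen-induced arthritis in rats. Compounds given orally once daily (q.d.) for 10 days; swelling inhibition recorded.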

[7] = AUC in rat; format: ADME, organism-based; conditions: plasma
[8] = biological target: Mitogen-activated protein kinase 9 (Homo sapiens, UniProt P45984); assay: Inhibitory activity against JNK2
Chain of Mitogen-activated protein kinase 9 (P45984 whole entry): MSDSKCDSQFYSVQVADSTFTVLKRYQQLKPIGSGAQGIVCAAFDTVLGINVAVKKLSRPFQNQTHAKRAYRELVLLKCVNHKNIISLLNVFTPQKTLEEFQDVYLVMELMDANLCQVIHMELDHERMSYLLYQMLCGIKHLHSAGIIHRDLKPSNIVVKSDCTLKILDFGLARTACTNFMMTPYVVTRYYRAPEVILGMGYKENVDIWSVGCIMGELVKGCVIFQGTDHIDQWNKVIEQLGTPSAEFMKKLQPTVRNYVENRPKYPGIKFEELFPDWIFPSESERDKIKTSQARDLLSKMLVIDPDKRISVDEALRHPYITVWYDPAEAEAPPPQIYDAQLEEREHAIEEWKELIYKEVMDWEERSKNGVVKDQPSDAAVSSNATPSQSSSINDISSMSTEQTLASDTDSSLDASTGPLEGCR

[9] = biological target: T2, Receptor tyrosine-protein kinase erbB-2 (Homo sapiens, UniProt P04626); assay: Inhibitory activity against HER2
T2 sequence (P04626 whole entry): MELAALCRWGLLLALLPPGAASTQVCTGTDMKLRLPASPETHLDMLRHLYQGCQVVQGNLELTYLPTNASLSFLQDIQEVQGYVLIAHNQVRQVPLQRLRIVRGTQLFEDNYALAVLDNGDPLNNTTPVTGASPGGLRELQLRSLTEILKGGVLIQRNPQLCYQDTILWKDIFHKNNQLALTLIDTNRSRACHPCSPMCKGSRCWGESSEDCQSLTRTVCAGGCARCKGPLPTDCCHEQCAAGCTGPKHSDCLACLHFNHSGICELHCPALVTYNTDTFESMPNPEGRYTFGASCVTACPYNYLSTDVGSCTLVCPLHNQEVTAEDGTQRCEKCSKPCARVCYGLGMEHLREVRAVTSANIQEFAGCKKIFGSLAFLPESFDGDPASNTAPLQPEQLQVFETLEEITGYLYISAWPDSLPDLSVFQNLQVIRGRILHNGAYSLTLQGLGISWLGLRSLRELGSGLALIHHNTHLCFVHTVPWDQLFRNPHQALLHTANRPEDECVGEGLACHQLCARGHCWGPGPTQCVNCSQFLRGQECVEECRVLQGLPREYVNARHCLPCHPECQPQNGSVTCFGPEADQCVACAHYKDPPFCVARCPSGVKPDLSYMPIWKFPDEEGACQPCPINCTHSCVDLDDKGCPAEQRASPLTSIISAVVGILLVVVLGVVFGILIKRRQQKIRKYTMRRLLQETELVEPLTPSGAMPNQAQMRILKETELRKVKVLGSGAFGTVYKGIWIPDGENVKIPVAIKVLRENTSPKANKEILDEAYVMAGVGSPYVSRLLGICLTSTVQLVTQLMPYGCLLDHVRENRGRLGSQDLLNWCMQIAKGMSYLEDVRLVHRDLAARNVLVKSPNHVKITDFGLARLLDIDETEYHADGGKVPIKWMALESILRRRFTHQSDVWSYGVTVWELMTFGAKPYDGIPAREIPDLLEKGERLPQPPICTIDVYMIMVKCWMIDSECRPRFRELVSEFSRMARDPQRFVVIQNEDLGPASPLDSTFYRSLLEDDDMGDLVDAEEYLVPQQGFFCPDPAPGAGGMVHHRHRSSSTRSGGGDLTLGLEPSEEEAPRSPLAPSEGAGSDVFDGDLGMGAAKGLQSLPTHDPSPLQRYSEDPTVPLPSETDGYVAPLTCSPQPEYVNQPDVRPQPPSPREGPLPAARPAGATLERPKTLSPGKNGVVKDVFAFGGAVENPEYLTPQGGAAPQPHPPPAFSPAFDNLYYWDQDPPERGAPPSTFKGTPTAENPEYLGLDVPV

[10] = biological target: T3, Epidermal growth factor receptor (Homo sapiens, UniProt P00533); assay: Inhibitory activity against HER1
T3 sequence (P00533 whole entry): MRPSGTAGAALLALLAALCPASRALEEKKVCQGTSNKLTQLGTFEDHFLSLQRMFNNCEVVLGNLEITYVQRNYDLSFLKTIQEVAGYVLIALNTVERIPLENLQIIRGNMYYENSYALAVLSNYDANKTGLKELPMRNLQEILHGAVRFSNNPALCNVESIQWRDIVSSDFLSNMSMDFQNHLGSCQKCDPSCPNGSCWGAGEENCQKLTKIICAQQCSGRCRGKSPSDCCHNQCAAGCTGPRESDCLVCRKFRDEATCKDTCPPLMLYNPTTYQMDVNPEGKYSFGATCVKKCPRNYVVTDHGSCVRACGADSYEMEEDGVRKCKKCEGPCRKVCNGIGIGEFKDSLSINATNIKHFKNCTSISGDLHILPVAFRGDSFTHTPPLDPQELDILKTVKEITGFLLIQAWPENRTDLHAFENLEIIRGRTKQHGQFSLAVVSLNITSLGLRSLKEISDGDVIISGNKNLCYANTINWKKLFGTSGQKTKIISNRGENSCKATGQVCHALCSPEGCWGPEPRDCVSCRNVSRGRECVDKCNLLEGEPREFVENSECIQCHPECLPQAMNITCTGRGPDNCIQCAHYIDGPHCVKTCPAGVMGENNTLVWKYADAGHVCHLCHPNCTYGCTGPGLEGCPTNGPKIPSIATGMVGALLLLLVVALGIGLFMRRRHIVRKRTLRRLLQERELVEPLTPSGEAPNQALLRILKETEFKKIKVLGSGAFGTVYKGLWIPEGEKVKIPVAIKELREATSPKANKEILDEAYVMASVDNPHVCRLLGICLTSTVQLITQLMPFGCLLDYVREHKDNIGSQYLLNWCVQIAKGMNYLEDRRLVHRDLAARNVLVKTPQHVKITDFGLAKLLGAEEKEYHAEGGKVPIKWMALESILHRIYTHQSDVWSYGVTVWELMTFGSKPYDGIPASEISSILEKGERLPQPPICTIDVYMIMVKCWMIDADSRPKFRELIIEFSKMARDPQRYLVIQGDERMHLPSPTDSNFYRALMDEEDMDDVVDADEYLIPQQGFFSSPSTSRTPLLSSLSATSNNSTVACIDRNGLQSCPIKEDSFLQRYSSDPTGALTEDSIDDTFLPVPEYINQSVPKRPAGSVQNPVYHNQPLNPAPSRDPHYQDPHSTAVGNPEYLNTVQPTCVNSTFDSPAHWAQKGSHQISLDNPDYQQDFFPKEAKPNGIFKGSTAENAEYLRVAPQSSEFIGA

[11] = biological target: Hepatocyte growth factor receptor (Homo sapiens, UniProt P08581); assay: Inhibitory activity against c-Met
[12] = biological target: Insulin-like growth factor 1 receptor (Homo sapiens) (UniProt P08069); assay: Inhibition of IGF1R at 10 uM
Chain of Insulin-like growth factor 1 receptor (Homo sapiens) (P08069 31-736 limits assumed): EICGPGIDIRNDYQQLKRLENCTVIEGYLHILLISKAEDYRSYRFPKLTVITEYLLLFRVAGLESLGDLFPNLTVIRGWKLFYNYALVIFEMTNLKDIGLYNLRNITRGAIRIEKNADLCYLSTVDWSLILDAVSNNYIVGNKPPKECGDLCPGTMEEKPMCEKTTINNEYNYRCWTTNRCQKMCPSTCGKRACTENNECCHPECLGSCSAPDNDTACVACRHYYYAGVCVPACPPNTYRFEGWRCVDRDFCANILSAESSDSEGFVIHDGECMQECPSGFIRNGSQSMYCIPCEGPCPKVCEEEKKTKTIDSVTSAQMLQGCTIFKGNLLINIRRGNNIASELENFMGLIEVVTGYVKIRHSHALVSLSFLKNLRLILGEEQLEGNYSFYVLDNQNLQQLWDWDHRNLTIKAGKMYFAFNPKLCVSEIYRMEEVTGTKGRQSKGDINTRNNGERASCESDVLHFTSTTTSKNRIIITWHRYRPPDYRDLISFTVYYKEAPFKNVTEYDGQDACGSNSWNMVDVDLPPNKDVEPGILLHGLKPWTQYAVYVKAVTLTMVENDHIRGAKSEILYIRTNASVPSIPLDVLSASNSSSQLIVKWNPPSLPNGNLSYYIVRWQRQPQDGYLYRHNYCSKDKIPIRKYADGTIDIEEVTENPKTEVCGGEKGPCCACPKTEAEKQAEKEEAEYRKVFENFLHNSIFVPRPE
Chain of Insulin-like growth factor 1 receptor (Homo sapiens) (P08069 741-1367 limits assumed): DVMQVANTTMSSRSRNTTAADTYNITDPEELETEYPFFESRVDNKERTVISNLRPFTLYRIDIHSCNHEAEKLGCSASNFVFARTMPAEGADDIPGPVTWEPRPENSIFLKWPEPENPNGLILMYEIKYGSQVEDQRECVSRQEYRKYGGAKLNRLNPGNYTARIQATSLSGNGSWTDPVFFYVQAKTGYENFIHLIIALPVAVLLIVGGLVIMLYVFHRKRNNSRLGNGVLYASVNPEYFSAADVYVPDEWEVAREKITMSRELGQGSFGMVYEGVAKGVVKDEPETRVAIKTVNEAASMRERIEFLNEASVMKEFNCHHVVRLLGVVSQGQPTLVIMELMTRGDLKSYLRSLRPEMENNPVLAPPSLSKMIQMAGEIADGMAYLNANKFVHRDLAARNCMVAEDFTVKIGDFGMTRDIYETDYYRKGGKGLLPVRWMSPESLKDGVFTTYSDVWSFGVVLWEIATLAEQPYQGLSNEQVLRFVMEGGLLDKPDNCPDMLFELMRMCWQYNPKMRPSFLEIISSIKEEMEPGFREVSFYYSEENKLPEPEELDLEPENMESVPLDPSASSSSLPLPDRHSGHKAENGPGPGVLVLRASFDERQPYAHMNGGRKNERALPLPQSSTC

[13] = Half life in rat; format: ADME, organism-based; conditions: in vivo
[14] = Cmax in rat administered at 1 mg/kg, po; format: ADME, organism-based; parameters: dose 1 mg/kg, route oral; conditions: in vivo
[15] = biological target: Cyclin-dependent kinase 1 (Homo sapiens) (UniProt P06493); assay: Inhibition of CDK1 at 10 uM
Chain of Cyclin-dependent kinase 1 (Homo sapiens) (P06493 whole entry, looked up): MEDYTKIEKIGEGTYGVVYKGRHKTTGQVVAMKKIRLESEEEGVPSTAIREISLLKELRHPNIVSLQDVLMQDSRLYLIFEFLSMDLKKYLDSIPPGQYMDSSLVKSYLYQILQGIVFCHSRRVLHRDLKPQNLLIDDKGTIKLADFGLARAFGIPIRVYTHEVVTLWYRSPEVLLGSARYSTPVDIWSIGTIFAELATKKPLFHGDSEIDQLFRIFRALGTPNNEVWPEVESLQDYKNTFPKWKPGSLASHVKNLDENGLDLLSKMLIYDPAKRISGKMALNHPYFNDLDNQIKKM

[16] = biological target: Mast/stem cell growth factor receptor Kit (Homo sapiens) (UniProt P10721); assay: Inhibition of c-Kit at 10 uM
[17] = biological target: T3, Epidermal growth factor receptor; conditions: 10 uM
[18] = biological target: T2, Receptor tyrosine-protein kinase erbB-2; assay: Inhibition of HER2 at 10 uM
[19] = biological target: T1, Fibroblast growth factor receptor; assay: Inhibition of FGFR at 10 uM; format: protein assay

| bioavailability [1] | IC50 [5] | Structure (SMILES) | inhibition in vivo at 25 mg/kg (Rattus norvegicus [3]) | inhibition in vivo at 20 mg/kg (Mus musculus) | further results |
| --- | --- | --- | --- | --- | --- |
| 22% | 0.0007 µM | COc1ccc(C(=O)NC2CCOCC2)cc1-c1[nH]nc2nc(Nc3ccc(F)cc3F)ccc12 | 28% | 97% | half-life [13]: 1.4 h; Cmax [14]: 0.006 µM |
|  | 0.043 µM | COc1ccc(CCC(C)(C)N)cc1-c1[nH]nc2nc(Nc3ccc(F)cc3F)ncc12 |  | 68% |  |
| 95% | 0.02 µM | COc1ccc(C#CC(C)(C)N)cc1-c1[nH]nc2nc(Nc3ccc(F)cc3F)ccc12 | 49% | 98% | inhibition in vivo at 10 mg/kg (Rattus norvegicus [6]): 85%; AUC [7]: 0.422 µg·h/mL; IC50 [8]: 100 µM; inhibition [15]: 0%; Cmax [14]: 0.052 µM; inhibition [12]: 0% |
|  | 0.0006 µM | COc1ccc(C#CCN(C)C)cc1-c1[nH]nc2nc(Nc3ccc(F)cc3F)ncc12 |  | 96% |  |
|  | 0.014 µM | COc1ccc(CCCN2CCN(C)CC2)cc1-c1[nH]nc2nc(Nc3ccc(F)cc3F)ncc12 |  | 73% |  |
| 20% | 0.033 µM | COc1ccc(CCC(C)(C)N)cc1-c1[nH]nc2nc(Nc3ccc(F)cc3F)ccc12 | 9% | 78% | Cmax [14]: 0.011 µM |
|  | 0.021 µM | COc1ccc(CCC(C)(C)O)cc1-c1[nH]nc2nc(Nc3ccc(F)cc3F)cnc12 |  | 94% |  |
|  | 0.058 µM | COc1ccc(CNC2CCCC2)cc1-c1[nH]nc2nc(Nc3ccc(F)cc3F)ccc12 |  | 38% |  |
|  | 0.094 µM | COc1ccc(CNC2CCOCC2)cc1-c1n[nH]c2nc(Nc3ccc(F)cc3F)ccc12 | 46% | 80% | inhibition in vivo at 10 mg/kg (Rattus norvegicus [6]): 10% |
| 9% | 0.01 µM | COc1ccc(C#CC(C)(C)N)cc1-c1[nH]nc2nc(Nc3ccc(F)cc3F)cnc12 | 37% | 98% | half-life [13]: 2.6 h |
|  | 0.0009 µM | COc1ccc(C#CCN2CCN(C)CC2)cc1-c1[nH]nc2nc(Nc3ccc(F)cc3F)ncc12 |  | 96% |  |

Continued, molecule first:

| Structure (SMILES) | bioavailability [1] | IC50 [5] | inhibition in vivo at 25 mg/kg (Rattus norvegicus [3]) | inhibition in vivo at 20 mg/kg (Mus musculus) | further results |
| --- | --- | --- | --- | --- | --- |
| COc1ccc(C#CC(C)(C)N)cc1-c1[nH]nc2nc(Nc3ccc(F)cc3F)ncc12 | 16% | 0.012 µM | 69% | 85% | IC50 [2]: 10 µM; inhibition [4]: 0%; inhibition in vivo at 10 mg/kg (Rattus norvegicus [6]): 75%; AUC [7]: 0.512 µg·h/mL; IC50 [8]: 8.3 µM; IC50 [9]: 5 µM; IC50 [10]: 5.2 µM; IC50 [11]: 1.5 µM; inhibition [12]: 0% |
| COc1ccc(C(=O)N2CCNCC2)cc1-c1[nH]nc2nc(Nc3ccc(F)cc3F)ccc12 |  | 0.28 µM |  | 3% |  |
| COc1ccc(CCC(C)(C)N)cc1-c1[nH]nc2nc(Nc3ccc(F)cc3F)cnc12 |  | 0.029 µM |  | 0% |  |
| COc1ccc(C#CC(C)(C)O)cc1-c1[nH]nc2nc(Nc3ccc(F)cc3F)cnc12 | 22% | 0.007 µM | 41% | 98% | inhibition in vivo at 10 mg/kg (Rattus norvegicus [6]): 57%; inhibition [16]: 0%; IC50 [8]: > 100 µM; inhibition [17]: 0%; Cmax [14]: 0.16 µM; inhibition [18]: 0%; inhibition [19]: -5% |
| COc1ccc(C#CC(C)(C)O)cc1-c1[nH]nc2nc(Nc3ccc(F)cc3F)ncc12 |  | 0.019 µM | 34% | 98% |  |
| COc1ccc(C(=O)O)cc1-c1[nH]nc2nc(Nc3ccc(F)cc3F)ccc12 |  | 0.2 µM |  |  |  |
| COc1ccc(CCCN(C)C)cc1-c1[nH]nc2nc(Nc3ccc(F)cc3F)ncc12 |  | 0.011 µM |  | 93% |  |
| COc1ccc(CCC(C)(C)O)cc1-c1[nH]nc2nc(Nc3ccc(F)cc3F)ncc12 |  | 0.047 µM | 36% | 98% |  |
| COc1ccc(C(=O)NC2CCCC2)cc1-c1[nH]nc2nc(Nc3ccc(F)cc3F)ccc12 | 26% | 0.005 µM | 34% | 97% | half-life [13]: 1.6 h; Cmax [14]: 0.006 µM |
